Consider two compounds from ChEMBL document CHEMBL3877303 (J Med Chem, 2017).

The target in data set [1] is T1, Mast/stem cell growth factor receptor Kit (Homo sapiens, UniProt P10721). Briefly: Inhibition of c-KIT mediated signaling pathways assessed as reduction in ERK1/2 phosphorylation at T202/Y204 in human GIST882 cells at 0.03 to 10 uM measured after 2 hrs by immunoblotting. Type of data set: cell-based. The gist of the method:
(§1)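 After an ice-cold PBS wash, cells were lysed in RIPA buffer (50 mM Tris pH 8.0) with protease and phosphatase inhibitors, and protein was quantified by BCA. Lysates were run on SDS-PAGE, transferred to PVDF and blocked in 5% milk/TBST. Phospho- and total proteins were probed by immunoblot with ECL detection; β-actin served as loading control.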
A general note: A western blot detects proteins with antibodies after separation by electrophoresis.

Data set [2] relates to GISTT1. Briefly: Induction of apoptosis in human GISTT1 cells assessed as cleavage of PARP at 0.1 to 3 uM by Western blot analysis. Type of data set: functional, cell-based. The method, boiled down:
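Cells were treated with DMSO or serially diluted compound for the indicated periods. They were washed in ice-cold PBS and lysed in RIPA buffer with protease/phosphatase inhibitors, and protein was quantified by BCA. Lysates were resolved by SDS-PAGE, transferred to PVDF and blocked in 5% milk/TBST. Blots were probed for PARP and caspase-3, with β-actin as loading control, and detected by ECL.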

Data set [3] addresses Discoidin domain-containing receptor 2 (Homo sapiens, UniProt Q16832). Briefly: Inhibition of recombinant His-tagged human DDR2 cytoplasmic domain expressed in baculovirus expression system measured after 1 hr by FRET based Z'Lyte assay. The gist of the method: (§2)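 Z'-LYTE FRET biochemical kinase assay run by Invitrogen on selected kinases identified from binding profiling; IC50 from dose-response.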

The target in data set [4] is T2, BCR/ABL p210 fusion protein (Homo sapiens, UniProt A1Z199). Briefly: Inhibition of BCR/ABL p210 fusion protein mediated signaling pathways assessed as reduction in ERK phosphorylation at T202/Y204 in human MEG01 cells at 0.01 to 3 uM measured after 2 hrs by immunoblotting. The conditions noted are these: MEG-01. Type of data set: cell-based. The gist of the method: as §1

Data set [5] addresses T2, BCR/ABL p210 fusion protein. Briefly: Inhibition of BCR/ABL p210 fusion protein mediated signaling pathways assessed as reduction in ERK phosphorylation at T202/Y204 in human KU812 cells at 0.01 to 3 uM measured after 2 hrs by immunoblotting. Type of data set: cell-based. The method, boiled down: as §1
For data set [6], the target named is Tyrosine-protein kinase Blk (Homo sapiens, UniProt P51451). Briefly: Inhibition of full length recombinant His-tagged human BLK cytoplasmic domain expressed in baculovirus expression system assessed as residual activity at 1 uM measured after 1 hr by FRET based Z'Lyte assay relative to control.
The target of data set [7] is T2, BCR/ABL p210 fusion protein. Briefly: Inhibition of BCR/ABL p210 fusion protein autophosphorylation at Y245 in human […] cells at 0.01 to 3 uM measured after 2 hrs by immunoblotting. Format: cell-based. The method, boiled down: as §1
The nature of data set [8]: Cell cycle arrest in human GIST882 cells assessed as accumulation at G0/G1 phase at 0.3 uM after 48 hrs by propidium iodide/RNase staining based flow cytometry. Type of data set: functional. The gist of the method: (§3)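 Cells were exposed to serially diluted compound, then fixed in cold 70% ethanol overnight at -20 °C. They were stained with PI/RNase buffer for DNA-content cell-cycle analysis.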
For orientation: A flow cytometer gives signals particle by particle.

The target in data set [9] is T1, Mast/stem cell growth factor receptor Kit. Briefly: Inhibition of c-KIT autophosphorylation at Y823 in human GIST882 cells at 0.01 to 3 uM measured after 2 hrs by immunoblotting. Type of data set: cell-based. The gist of the method: as §1
For data set [10] the target is unchanged. Briefly: Inhibition of c-KIT mediated signaling pathways assessed as reduction in AKT phosphorylation at S473 in human GIST882 cells at 0.03 to 10 uM measured after 2 hrs by immunoblotting. Type of data set: cell-based. The gist of the method: as §1
Data set [11] concerns Mus musculus. Briefly: Toxicity in nu/nu mouse xenografted with human K562 cells assessed as change in body weight at 25 to 100 mg/kg/day administered via oral gavage measured after 28 days. Format: organism-based. Particulars: in vivo, 672 h. The gist of the method:
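Female nu/nu mice given 10 million K562 cells in PBS/Matrigel (1:1) subcutaneously into the right flank. Once tumors reached 200 to 400 mm³, mice were randomized into groups of 4 or 5 and dosed daily by oral gavage in 0.5% methylcellulose/0.4% Tween80 in water, or vehicle, for 28 days. Body weight measured and expressed relative to initial; mean ± SEM.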
On the technique in general: A xenograft is tissue or cells of one species grown in another, often human tumour cells in immunodeficient mice.

Data set [12] deals with T1, Mast/stem cell growth factor receptor Kit. Briefly: Inhibition of c-KIT autophosphorylation at Y823 in human GISTT1 cells at 0.03 to 10 uM measured after 2 hrs by immunoblotting. Format: cell-based. The method, boiled down:
as §1

For data set [13], the target named is T3, Platelet-derived growth factor receptor beta (Homo sapiens, UniProt P09619). Briefly: Inhibition of recombinant His-tagged human PDGFR-beta cytoplasmic domain (558 to 1106 residues) expressed in baculovirus expression system assessed as residual activity at 1 uM by KINOMEscan binding assay relative to control.
Data set [14] addresses Serine/threonine-protein kinase 10 (Homo sapiens) (UniProt O94804). Briefly: Inhibition of LOK (unknown origin) assessed as residual activity at 1 uM by KINOMEscan binding assay relative to control.
Data set [15] concerns the target T3, Platelet-derived growth factor receptor beta. Briefly: Inhibition of recombinant His-tagged human PDGFR-beta cytoplasmic domain (558 to 1106 residues) expressed in baculovirus expression system measured after 1 hr by FRET based Z'Lyte assay. The gist of the method: as §2
Data set [16] in a line: Anticancer activity against human K562 cells xenografted in nu/nu mouse assessed as tumor weight at 50 mg/kg administered via oral gavage measured after 28 days (reference value: 6.75 g). Type of data set: functional. The method, boiled down:
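Female nu/nu mice received ten million K562 cells subcutaneously in the right flank, in PBS mixed 1:1 with Matrigel. Daily oral gavage began at 200-400 mm³ tumor size, with 4 or 5 mice per group. Dosing was 25, 50 or 100 mg/kg/d or vehicle (0.5% methylcellulose/0.4% Tween80) for 28 days. Body weight and tumor size were normalized to initial values, and final tumor weight was recorded. Data are mean ± SEM.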

Data set [17] is described as follows: Anticancer activity against human GISTT1 cells xenografted in nu/nu mouse assessed as tumor weight at 50 mg/kg, po administered daily via oral gavage measured 21 days post compound treatment (reference value: 2.86 g).
The target of data set [18] is T1, Mast/stem cell growth factor receptor Kit. The conditions noted are these: GISTT1, 1 uM.
The target is the same in data set [19]. Particulars: 1 uM.
Data set [20] has the same target. The conditions noted are these: 1 uM. This is another data set of the same source.
Data set [21] shares this target. The conditions noted are these: GISTT1, 1 uM. The source holds these as a separate data set.
Data set [22] shares this target. The conditions noted are these: 1 uM. This is another data set of the same source.
Data set [23] can be described thus: Cell cycle arrest in human KU812 cells assessed as accumulation at G0/G1 phase at 1 uM after 12 hrs by propidium iodide/RNase staining based flow cytometry. Format: functional. The method, boiled down:
as §3

Each structure is given as a SMILES string. The source made the active and inactive calls. No cut-off for these calls is given here.

T2 sequence (A1Z199 1-97): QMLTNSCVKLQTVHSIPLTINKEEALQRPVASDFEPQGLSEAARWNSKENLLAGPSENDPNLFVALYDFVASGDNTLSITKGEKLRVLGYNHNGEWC
T1 sequence (P10721 whole entry): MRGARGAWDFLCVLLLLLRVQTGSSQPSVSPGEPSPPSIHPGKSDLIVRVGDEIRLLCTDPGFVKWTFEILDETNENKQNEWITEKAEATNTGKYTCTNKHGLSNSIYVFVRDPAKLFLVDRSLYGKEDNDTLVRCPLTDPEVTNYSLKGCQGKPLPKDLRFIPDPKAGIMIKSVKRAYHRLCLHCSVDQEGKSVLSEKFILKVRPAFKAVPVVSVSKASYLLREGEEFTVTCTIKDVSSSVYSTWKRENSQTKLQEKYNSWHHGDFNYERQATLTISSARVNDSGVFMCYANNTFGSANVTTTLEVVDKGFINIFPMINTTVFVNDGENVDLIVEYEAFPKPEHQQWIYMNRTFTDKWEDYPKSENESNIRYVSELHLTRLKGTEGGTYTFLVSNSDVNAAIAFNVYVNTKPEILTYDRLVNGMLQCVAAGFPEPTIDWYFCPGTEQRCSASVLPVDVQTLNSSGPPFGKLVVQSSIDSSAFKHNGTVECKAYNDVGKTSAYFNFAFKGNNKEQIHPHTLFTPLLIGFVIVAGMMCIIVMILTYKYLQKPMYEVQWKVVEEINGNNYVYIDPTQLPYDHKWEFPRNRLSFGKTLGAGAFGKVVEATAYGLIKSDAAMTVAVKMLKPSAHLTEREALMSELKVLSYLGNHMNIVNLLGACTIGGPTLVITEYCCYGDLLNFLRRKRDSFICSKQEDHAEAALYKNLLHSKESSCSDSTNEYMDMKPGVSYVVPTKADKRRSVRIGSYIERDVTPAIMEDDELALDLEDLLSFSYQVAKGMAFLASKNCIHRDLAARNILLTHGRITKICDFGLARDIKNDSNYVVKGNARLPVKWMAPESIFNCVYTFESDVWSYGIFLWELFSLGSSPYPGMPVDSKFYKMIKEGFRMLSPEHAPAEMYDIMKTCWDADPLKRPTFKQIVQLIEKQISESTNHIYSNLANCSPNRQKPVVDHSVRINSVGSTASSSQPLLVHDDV
T3 sequence (P09619 whole entry, the tested form may be a part): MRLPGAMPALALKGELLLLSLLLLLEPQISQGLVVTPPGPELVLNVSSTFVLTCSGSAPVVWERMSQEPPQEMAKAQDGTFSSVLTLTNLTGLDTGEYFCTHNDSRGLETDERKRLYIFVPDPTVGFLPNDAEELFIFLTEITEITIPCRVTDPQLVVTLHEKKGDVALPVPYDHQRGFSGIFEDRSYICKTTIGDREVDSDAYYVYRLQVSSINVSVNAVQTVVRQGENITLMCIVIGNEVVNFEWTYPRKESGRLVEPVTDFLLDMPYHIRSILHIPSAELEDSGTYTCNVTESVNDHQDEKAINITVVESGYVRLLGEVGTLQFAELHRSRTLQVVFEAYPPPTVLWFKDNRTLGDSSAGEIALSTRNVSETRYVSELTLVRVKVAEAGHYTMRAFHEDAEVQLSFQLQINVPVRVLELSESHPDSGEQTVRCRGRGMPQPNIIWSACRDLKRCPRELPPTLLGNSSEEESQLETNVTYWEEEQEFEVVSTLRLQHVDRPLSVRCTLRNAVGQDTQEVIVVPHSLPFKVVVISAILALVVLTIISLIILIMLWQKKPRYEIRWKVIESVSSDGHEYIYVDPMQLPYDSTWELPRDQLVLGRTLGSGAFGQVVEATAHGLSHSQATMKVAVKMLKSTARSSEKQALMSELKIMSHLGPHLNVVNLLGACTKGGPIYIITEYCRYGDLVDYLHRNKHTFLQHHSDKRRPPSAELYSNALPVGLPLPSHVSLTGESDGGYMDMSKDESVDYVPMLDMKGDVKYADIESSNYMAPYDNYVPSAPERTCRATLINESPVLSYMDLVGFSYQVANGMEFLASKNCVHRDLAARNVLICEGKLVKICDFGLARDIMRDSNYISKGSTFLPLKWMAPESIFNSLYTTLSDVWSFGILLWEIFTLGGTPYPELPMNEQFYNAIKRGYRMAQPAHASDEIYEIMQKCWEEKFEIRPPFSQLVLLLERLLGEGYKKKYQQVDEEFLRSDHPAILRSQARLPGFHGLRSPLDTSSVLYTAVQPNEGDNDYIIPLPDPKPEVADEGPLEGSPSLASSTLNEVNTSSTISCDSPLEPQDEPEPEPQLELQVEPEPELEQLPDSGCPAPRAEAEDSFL
Serine/threonine-protein kinase 10 (Homo sapiens), sequence (O94804 whole entry, looked up, the tested form may be a part): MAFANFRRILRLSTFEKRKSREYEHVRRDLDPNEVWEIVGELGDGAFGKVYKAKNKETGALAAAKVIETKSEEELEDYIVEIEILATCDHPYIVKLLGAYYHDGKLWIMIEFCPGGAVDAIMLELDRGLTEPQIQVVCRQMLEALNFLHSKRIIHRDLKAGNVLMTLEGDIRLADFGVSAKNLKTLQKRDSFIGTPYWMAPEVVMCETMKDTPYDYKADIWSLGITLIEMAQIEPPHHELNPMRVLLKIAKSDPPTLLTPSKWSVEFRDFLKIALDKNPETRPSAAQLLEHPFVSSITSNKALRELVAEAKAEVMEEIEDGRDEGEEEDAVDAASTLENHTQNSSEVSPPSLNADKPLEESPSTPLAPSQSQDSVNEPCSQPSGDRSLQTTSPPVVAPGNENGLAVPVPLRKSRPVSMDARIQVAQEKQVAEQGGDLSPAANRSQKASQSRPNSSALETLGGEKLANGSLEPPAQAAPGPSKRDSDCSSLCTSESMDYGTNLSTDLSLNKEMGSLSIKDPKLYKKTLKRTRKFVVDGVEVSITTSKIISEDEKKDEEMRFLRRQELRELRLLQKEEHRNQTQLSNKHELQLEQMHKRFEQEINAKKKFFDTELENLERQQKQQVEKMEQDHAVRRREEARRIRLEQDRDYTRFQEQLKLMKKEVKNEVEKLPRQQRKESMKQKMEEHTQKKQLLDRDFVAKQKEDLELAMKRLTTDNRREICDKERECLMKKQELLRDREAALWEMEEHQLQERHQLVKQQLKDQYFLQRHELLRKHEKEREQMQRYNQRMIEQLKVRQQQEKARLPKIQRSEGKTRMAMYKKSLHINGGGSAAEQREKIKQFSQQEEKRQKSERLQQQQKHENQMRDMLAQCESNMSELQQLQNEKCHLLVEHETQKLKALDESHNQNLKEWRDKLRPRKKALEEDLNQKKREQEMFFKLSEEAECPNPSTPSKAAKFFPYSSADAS
Discoidin domain-containing receptor 2, sequence (Q16832 whole entry, the tested form may be a part): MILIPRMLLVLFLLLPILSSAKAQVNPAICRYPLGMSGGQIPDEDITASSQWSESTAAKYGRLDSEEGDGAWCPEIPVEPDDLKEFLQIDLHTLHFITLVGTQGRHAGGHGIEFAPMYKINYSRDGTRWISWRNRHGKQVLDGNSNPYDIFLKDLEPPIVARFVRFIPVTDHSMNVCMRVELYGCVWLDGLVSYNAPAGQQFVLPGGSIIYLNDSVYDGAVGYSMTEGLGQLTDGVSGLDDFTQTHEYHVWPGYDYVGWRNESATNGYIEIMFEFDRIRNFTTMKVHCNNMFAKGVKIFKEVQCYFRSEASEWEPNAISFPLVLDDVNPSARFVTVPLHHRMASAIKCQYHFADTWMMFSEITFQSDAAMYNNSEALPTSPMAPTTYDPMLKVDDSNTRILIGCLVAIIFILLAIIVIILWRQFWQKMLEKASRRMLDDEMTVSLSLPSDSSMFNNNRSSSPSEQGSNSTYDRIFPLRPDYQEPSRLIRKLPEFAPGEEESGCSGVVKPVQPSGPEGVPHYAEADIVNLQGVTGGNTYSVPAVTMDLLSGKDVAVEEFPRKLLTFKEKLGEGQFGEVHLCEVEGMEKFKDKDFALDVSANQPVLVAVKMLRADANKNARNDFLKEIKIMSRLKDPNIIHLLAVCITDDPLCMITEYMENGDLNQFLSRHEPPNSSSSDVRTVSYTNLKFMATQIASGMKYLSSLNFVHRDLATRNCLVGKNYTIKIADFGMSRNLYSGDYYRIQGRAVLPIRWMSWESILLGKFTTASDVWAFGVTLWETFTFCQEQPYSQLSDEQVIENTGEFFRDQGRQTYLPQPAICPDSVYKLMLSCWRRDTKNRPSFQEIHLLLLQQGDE
Tyrosine-protein kinase Blk, sequence (P51451 2-505 limits assumed): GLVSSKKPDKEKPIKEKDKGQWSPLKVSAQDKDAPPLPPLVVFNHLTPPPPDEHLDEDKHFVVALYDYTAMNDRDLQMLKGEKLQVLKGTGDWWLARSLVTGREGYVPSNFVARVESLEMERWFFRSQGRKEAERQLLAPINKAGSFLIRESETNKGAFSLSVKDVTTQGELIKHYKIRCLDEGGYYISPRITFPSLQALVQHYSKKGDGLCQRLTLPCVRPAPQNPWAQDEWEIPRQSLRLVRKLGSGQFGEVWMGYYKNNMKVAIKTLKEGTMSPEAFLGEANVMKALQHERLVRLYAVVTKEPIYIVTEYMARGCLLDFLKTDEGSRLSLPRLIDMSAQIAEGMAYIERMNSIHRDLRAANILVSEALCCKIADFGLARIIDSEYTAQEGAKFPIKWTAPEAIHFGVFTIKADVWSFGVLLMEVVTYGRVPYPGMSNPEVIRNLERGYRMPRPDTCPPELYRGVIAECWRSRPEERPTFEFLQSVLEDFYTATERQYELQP

By IC50 is commonly meant the concentration needed to halve the response being measured. `Cc1ccc(C(=O)N2CCC(Oc3cc(NC(=O)c4ccc(CN5CCN(C)CC5)c(C(F)(F)F)c4)ccc3C)CC2)cn1`: the inhibition result in [1], in data set [4], in data set [5], in data set [7], in [9] and in data set [10] was “Active” throughout. In [12], the inhibition entry was “Active”. The outcome in data set [2] and in [8] was Active. For the same compound, the IC50 in [3] came out at 325 nM; in data set [15], 80 nM. For the same compound, the Activity was 0.45% in [6]; “Non-Toxic” in [11]; 0.3% in data set [13]; 0.6% in [14]; 6.51 g in [16]; 2.19 g in data set [17].

Take `Cc1ccc(NC(=O)c2ccc(CN3CCN(C)CC3)cc2)cc1Nc1nccc(-c2cccnc2)n1` [IMATINIB]: the inhibition entry in data set [18], in data set [19], in data set [20], in data set [21] and in data set [22] was “Active” each time. The outcome in [23] was Active.
